Our source for the Activity and IC50 values is ChEMBL document CHEMBL4261629 (Bioorg Med Chem, 2018).

The IC50 is the point on the concentration scale where inhibition reaches its midpoint.

Data set [1] is described as follows: Antioxidant activity assessed as tert-butyl hydroperoxide radical scavenging at 10 uM up to 200 mins. In kind it is functional. The method in brief: (§1)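 Kinetic peroxide scavenging by GSH at 25 °C in 100 mM phosphate buffer, pH 7.5. Final conditions: EDTA 1 mM, GSH 0.25 mM, NADPH 0.50 mM, glutathione reductase 1.3 unit·mL-1, peroxide 0.20 mM (H2O2, t-BuOOH or Cum-OOH), catalyst 10 μM. Scavenging was followed over time, and maximal scavenging was derived. Mean ± SE, three independent experiments.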

The nature of data set [2]: Antioxidant activity assessed as H2O2 radical scavenging at 10 uM up to 200 mins. It is filed as functional. The method in brief:
as §1

The test system of data set [3] is PC-12. Nature of the data set: Antioxidant activity against H2O2-induced oxidative stress in rat PC12 cells assessed as decrease in ROS accumulation at 5 uM preincubated for 24 hrs followed by H2O2 challenge and measured after 12 hrs coincubated with tubastatin A by DCFH-DA dye-based fluorescence analysis. In kind it is functional, cell-based. The method in brief: (§2)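 Intracellular ROS was detected by DCFH-DA staining, which esterases deacetylate and ROS oxidise to fluorescent dichlorofluorescein. Fluorescence was quantified on a microplate reader.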

For data set [4], the system named is PC-12. Nature of the data set: Antioxidant activity against H2O2-induced oxidative stress in rat PC12 cells assessed as decrease in ROS accumulation preincubated for 24 hrs followed by H2O2 challenge and measured after 12 hrs coincubated with tubastatin A by DCFH-DA dye-based fluorescence analysis. It is filed as functional, cell-based. The method in brief:
as §2

For data set [5], the system named is PC-12. In words: Cytotoxicity against rat PC12 cells at 20 uM after 24 hrs by MTT assay. It is filed as cell-based. The conditions noted are these: pc-12, 24 h. In general terms: Formazan colour is commonly taken as a measure of viable cells.
The test system of data set [6] is PC-12. Nature of the data set: Neuroprotective activity against 6-OHDA-induced toxicity in rat PC12 cells assessed as increase in cell viability at 10 uM pretreated for 24 hrs followed by 6-OHDA challenge and measured after 12 hrs by MTT assay. It is filed as functional, cell-based. The method in brief: (§3)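 Medium was replaced with fresh medium containing H2O2 (400 μM) or 6-OHDA (200 μM), and incubation continued 12 h. Viability was read by MTT assay. Mean ± SD, three independent experiments.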

Data set [7] deals with PC-12. In words: Cytoprotective activity against H2O2-induced damage in rat PC12 cells assessed as decrease in ROS accumulation preincubated for 24 hrs followed by H2O2 challenge measured after 12 hrs by DCFH-DA dye-based fluorescence analysis. It is filed as functional, cell-based. An outline of the steps: as §2
The test system of data set [8] is PC-12. In words: Neuroprotective activity against H2O2-induced toxicity in rat PC12 cells assessed as cell viability at 10 uM pretreated for 24 hrs followed by H2O2 challenge and measured after 12 hrs by MTT assay relative to control. It is filed as functional, cell-based. An outline of the steps: as §3
The test system of data set [9] is PC-12. Nature of the data set: Neuroprotective activity against H2O2-induced toxicity in rat PC12 cells assessed as cell viability at 5 to 10 uM pretreated for 24 hrs followed by H2O2 challenge and measured after 12 hrs coincubated with tubastatin A by MTT assay relative to control. In kind it is functional. The method in brief:
as §3

Data set [10] deals with T1, Protein deacetylase HDAC6 (Homo sapiens, UniProt Q9UBN7).
T1 sequence (Q9UBN7 whole entry): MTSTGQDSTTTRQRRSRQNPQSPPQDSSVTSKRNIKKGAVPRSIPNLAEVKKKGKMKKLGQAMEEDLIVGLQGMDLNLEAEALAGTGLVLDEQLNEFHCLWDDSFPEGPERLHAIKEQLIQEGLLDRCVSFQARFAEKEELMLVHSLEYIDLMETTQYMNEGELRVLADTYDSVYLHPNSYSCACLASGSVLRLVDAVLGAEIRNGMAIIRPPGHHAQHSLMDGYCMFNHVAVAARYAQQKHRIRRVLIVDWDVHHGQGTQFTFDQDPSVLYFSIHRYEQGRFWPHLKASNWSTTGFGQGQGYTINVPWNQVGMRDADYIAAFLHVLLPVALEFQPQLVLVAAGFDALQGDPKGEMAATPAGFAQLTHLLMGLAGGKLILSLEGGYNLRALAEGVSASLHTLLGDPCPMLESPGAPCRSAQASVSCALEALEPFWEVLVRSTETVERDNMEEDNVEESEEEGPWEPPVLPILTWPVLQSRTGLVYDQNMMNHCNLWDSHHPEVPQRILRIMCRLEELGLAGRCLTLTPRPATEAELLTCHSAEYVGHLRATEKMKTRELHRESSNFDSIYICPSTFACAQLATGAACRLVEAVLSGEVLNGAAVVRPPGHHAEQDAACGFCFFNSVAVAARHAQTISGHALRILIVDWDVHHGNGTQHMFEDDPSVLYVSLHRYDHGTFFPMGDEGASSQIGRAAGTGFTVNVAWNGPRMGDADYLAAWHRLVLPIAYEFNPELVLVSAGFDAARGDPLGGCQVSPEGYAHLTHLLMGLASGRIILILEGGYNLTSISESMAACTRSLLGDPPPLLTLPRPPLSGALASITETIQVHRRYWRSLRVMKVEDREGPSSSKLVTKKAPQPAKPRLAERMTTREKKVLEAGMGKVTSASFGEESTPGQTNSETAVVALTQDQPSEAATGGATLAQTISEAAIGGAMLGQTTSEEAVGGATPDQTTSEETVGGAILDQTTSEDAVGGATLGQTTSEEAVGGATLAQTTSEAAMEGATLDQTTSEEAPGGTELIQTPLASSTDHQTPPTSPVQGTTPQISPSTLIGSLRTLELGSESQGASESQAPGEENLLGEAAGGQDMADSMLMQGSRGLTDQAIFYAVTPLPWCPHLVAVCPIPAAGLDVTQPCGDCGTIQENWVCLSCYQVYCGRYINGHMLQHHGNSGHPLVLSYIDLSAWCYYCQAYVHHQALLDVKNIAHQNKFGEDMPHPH
In words: Inhibition of recombinant human HDAC6 using fluorogenic HDAC substrate preincubated for 15 mins followed by substrate addition and measured after 30 mins by fluorescence analysis.

Data set [11] in a line: Antioxidant activity assessed as cumene hydroperoxide radical scavenging at 10 uM up to 200 mins. In kind it is functional. An outline of the steps: as §1
In data set [12] the test system is PC-12. In words: Antioxidant activity against H2O2-induced oxidative stress in rat PC12 cells assessed as decrease in ROS accumulation at 5 uM preincubated for 24 hrs followed by H2O2 challenge and measured after 12 hrs by DCFH-DA dye-based fluorescence analysis. It is filed as functional, cell-based. An outline of the steps:
as §2

Data set [13] deals with PC-12. In words: Neuroprotective activity against 6-OHDA-induced toxicity in rat PC12 cells assessed as increase in cell viability at 5 uM pretreated for 24 hrs followed by 6-OHDA challenge and measured after 12 hrs by MTT assay. It is filed as functional, cell-based. An outline of the steps: as §3
In data set [14] the test system is PC-12. In words: Neuroprotective activity against 6-OHDA-induced toxicity in rat PC12 cells assessed as increase in cell viability at 5 to 10 uM pretreated for 24 hrs followed by 6-OHDA challenge and measured after 12 hrs coincubated with tubastatin A by MTT assay. It is filed as functional, cell-based. The method in brief:
as §3

For data set [15], the system named is PC-12. Nature of the data set: Cytoprotective activity against H2O2-induced damage in rat PC12 cells assessed as decrease in ROS accumulation preincubated for 24 hrs followed by H2O2 challenge measured after 12 hrs by DCFH-DA dye-based inverted fluorescence microscopic analysis. It is filed as functional, cell-based. The method in brief:
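PC12 cells were pretreated with compound (5 or 10 µM), then challenged with H2O2 and stained with DCFH-DA to show ROS. Fluorescence images were taken by inverted fluorescence microscopy.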

For data set [16], the system named is PC-12. In words: Cytotoxicity against rat PC12 cells at 20 uM in presence of tubastantin A after 24 hrs by MTT assay. In kind it is cell-based. The settings on record: pc-12, 24 h.

Active and inactive are the calls of the source. The rule behind the calls is not given here.

Regarding `O=c1c2ccccc2[se]n1-c1ccccc1` [EBSELEN], the Activity was 71% in data set [1]; 51% in data set [2]; “Non-Toxic” in the data set on PC-12 [5]; 90% with PC-12 [9]; 29% in [11]; “Non-Toxic” in the data set with PC-12 [16]. In addition, the result with PC-12 [3], with PC-12 [4], with PC-12 [6], in the data set on PC-12 [7], in the data set with PC-12 [8] and in the data set on PC-12 [12] was Active. Besides, the outcome in the data set with PC-12 [13], in the data set with PC-12 [14] and with PC-12 [15] was Active. The concentration for half-maximal inhibition (IC50) in data set [10] was determined as 11.5 µM.
